ChEMBL document CHEMBL1125493, “HIV-1 neutralization and tumor cell proliferation inhibition in vitro by simplified analogues of pyrido[4,3,2-mn]thiazolo[5,4-b]acridine marine alkaloids” (J Med Chem, 1992)

Columns and labels:
[1] = system: Human immunodeficiency virus 1; assay: Inhibitory effect against HIV-1 induced cytopathic effects(HIV-1 neutralization) in MT-4 lymphocytes at a concentration of 100 ug/mL (0.2900 uM/mL).; format: functional
Procedure, shortened: (§1)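 HIV-1 Molt IIIB (~2 × 10^4 TCID50 in 100 μL) preincubated 1 h at 37 °C with a single compound dose, then added to MT-4 cells (5 × 10^5 cells/well, 1 mL). Cultured at 37 °C, 5% CO2. Viable cells counted by trypan blue exclusion on days 4 and 7. Triplicates; % viable cells. Controls: infected cells (positive), uninfected cells (negative).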

[2] = system: Human immunodeficiency virus 1; assay: Inhibitory effect (100 uM) against HIV-1 in human peripheral blood monocyte cells(PBMC) (EC50 ->34.5 ug/mL); format: functional
MT4 [3] = assay: Cytotoxic effect in cultured MT-4 lymphocytes at a concentration of 100 ug/mL (0.2900 uM/mL).; format: functional, Homo sapiens
Procedure, shortened: (§2)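 MT-4 cells at 5 × 10^4 cells/well, 1 mL total, cultured with compound diluted in RPMI 1640 with 10% FBS, 10 mM HEPES, penicillin/streptomycin and 2 mM glutamine, at 37 °C under 5% CO2. Viability was scored by trypan blue exclusion on days 4 and 7, in triplicate, as % viable cells.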

MT4 [4] = assay: Cytotoxic effect in cultured MT-4 lymphocytes at a concentration of 2 ug/mL (0.0060 uM/mL).; format: functional, Homo sapiens; procedure, shortened: as §2
MT4 [5] = assay: Cytotoxic effect in cultured MT-4 lymphocytes at a concentration of 10 ug/mL (0.0290 uM/mL).; format: functional, Homo sapiens; procedure, shortened: as §2
[6] = system: Human immunodeficiency virus 1; assay: Inactivation of HIV-MoltIIIB strain in MT-4 lymphocytes in vitro at a concentration of 100 ug/mL (0.30 uM/mL).; format: functional
Procedure, shortened: (§3)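 Compound (50 μL) was mixed with 50 μL of HIV-1 Molt IIIB or HIV-MN inoculum in RPMI 1640 for 1 h at room temperature. The mixture was added to 5 × 10^4 MT-4 cells and kept 7 days at 37 °C, 5% CO2. MTT (5.0 mg/mL) was added for 4 h, the reaction was stopped with 0.04 N HCl/2-propanol, and OD was read at 570 nm. % inactivation was calculated from OD relative to uninfected cells and untreated virus, mean of three.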

MT4 [7] = assay: Cytotoxic effect in cultured MT-4 lymphocytes at a concentration of 10 ug/mL (0.0300 uM/mL).; format: functional, Homo sapiens; procedure, shortened: as §2
[8] = system: Human immunodeficiency virus 1; assay: Percent inhibition of HIV-1 binding to H-9 cells at a concentration of 100(ug/mL).; format: functional
Procedure, shortened: (§4)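 HIV-1 Molt IIIB (50 μL) incubated overnight with compound at 100 μg/mL, then with uninfected H-9 cells 2 h at 37 °C. Washed; stained with HIV-positive human serum (1:100) then FITC anti-human IgG (1:10), 30 min at 4 °C each. Formaldehyde-fixed (0.5%) and analysed by flow cytometry for % virus bound and % binding inhibition.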

MCF7 [9] = assay: […] breast tumor cell proliferation inhibition by the compound in vitro at a concentration of 6.0 uM.; format: functional, Homo sapiens
Procedure, shortened: (§5)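 Breast tumor cells treated with specified compound concentrations in RPMI-1640 in 1% agar with 5% FBS for 1 week. Viability compared with a control given distilled water in place of drug; 5-fluorouracil as standard cytotoxic drug. Reported as concentration-dependent cell survival.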

MT4 [10] = assay: Protection of MT-4 lymphocytes by the compound against HIV-1 infectivity in vitro at a concentration of 50 ug/mL (0.150 uM/mL); format: functional, Homo sapiens
Procedure, shortened: (§6)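 Virus (HIV-1 Molt IIIB, ~2 × 10^4 TCID50) preincubated with compound 1 h at 37 °C, 5% CO2. Then added to MT-4 cells (5 × 10^5 cells/well) and cultured at 37 °C. Trypan blue viability counts taken on days 4 and 7, triplicate at each concentration. Controls were infected and uninfected cells. Reported as % viable (surviving) MT-4 cells.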

[11] = Calu3 lung tumor cell proliferation inhibition by the compound in vitro at a concentration of 60 uM.; format: functional, Homo sapiens
Procedure, shortened: (§7)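 Tumor cells grown in RPMI-1640 in 1% agar with 5% fetal bovine serum, exposed to the specified concentrations for 1 week. Viability was assessed against a control given distilled water in place of drug. 5-Fluorouracil served as the positive cytotoxic standard. Results are reported as concentration-dependent cell survival.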

[12] = system: Human immunodeficiency virus 1; assay: Inhibitory effect against HIV-1 induced cytopathic effects(HIV-1 neutralization) in MT-4 lymphocytes at a concentration of 100 ug/mL (0.3000 uM/mL).; format: functional; procedure, shortened: as §1
[13] = system: Human immunodeficiency virus 1; assay: Inactivation of HIV-MoltIIIB strain in MT-4 lymphocytes in vitro at a concentration of 200 ug/mL (0.60 uM/mL).; format: functional; procedure, shortened: as §3
[14] = system: Human immunodeficiency virus 1; assay: Inactivation of HIV-MN strain in MT-4 lymphocytes in vitro at a concentration of 200 ug/mL (0.60 uM/mL).; format: functional; procedure, shortened: as §3
[15] = system: Human immunodeficiency virus 1; assay: Protection of MT-4 lymphocytes by the compound against HIV-1 infectivity in vitro at a concentration of 100 ug/mL (0.30 uM/mL); format: functional; procedure, shortened: as §6
[16] = system: Human immunodeficiency virus 1; assay: Protection of MT-4 lymphocytes by the compound against HIV-1 infectivity in vitro at a concentration of 400 ug/mL (1.20 uM/mL); format: functional; procedure, shortened: as §6
[17] = system: Human immunodeficiency virus 1; assay: Inactivation of HIV-MN strain in MT-4 lymphocytes in vitro at a concentration of 400 ug/mL (1.20 uM/mL).; format: functional; procedure, shortened: as §3
[18] = Calu3 lung tumor cell proliferation inhibition by the compound in vitro at a concentration of 0.6 uM.; format: functional, Homo sapiens; procedure, shortened: as §7
MT4 [19] = assay: Protection of MT-4 lymphocytes by the compound against HIV-1 infectivity in vitro at a concentration of 25 ug/mL (0.075 uM/mL); format: functional, Homo sapiens; procedure, shortened: as §6
MT4 [20] = assay: Protection of MT-4 lymphocytes by the compound against HIV-1 infectivity in vitro at a concentration of 12.5 ug/mL (0.038 uM/mL); format: functional, Homo sapiens; procedure, shortened: as §6
COLO 320DM [21] = assay: COLO 320DM colon tumor cell proliferation inhibition by the compound in vitro at a concentration of 60 uM.; format: functional, Homo sapiens; procedure, shortened: as §7
[22] = system: Human immunodeficiency virus 1; assay: Inactivation of HIV-MN strain in MT-4 lymphocytes in vitro at a concentration of 100 ug/mL (0.30 uM/mL).; format: functional; procedure, shortened: as §3
[23] = Calu3 lung tumor cell proliferation inhibition by the compound in vitro at a concentration of 6.0 uM.; format: functional, Homo sapiens; procedure, shortened: as §7
COLO 320DM [24] = assay: COLO 320DM colon tumor cell proliferation inhibition by the compound in vitro at a concentration of 6.0 uM.; format: functional, Homo sapiens; procedure, shortened: as §7
MCF7 [25] = assay: […] breast tumor cell proliferation inhibition by the compound in vitro at a concentration of 60 uM.; format: functional, Homo sapiens; procedure, shortened: as §5
COLO 320DM [26] = assay: COLO 320DM colon tumor cell proliferation inhibition by the compound in vitro at a concentration of 0.6 uM.; format: functional, Homo sapiens; procedure, shortened: as §7
MCF7 [27] = assay: […] breast tumor cell proliferation inhibition by the compound in vitro at a concentration of 0.6 uM.; format: functional, Homo sapiens; procedure, shortened: as §5
[28] = system: Human immunodeficiency virus 1; assay: Percent HIV-1 bound to H-9 cells at a concentration of 100(ug/mL).; format: functional; procedure, shortened: as §4
[29] = system: Human immunodeficiency virus 1; assay: Inactivation of HIV-MoltIIIB strain in MT-4 lymphocytes in vitro at a concentration of 400 ug/mL (1.2u M/mL).; format: functional; procedure, shortened: as §3
[30] = system: Human immunodeficiency virus 1; assay: Protection of MT-4 lymphocytes by the compound against HIV-1 infectivity in vitro at a concentration of 200 ug/mL (0.60 uM/mL); format: functional; procedure, shortened: as §6
[31] = system: Human immunodeficiency virus 1; assay: Inhibitory effect (100 uM) against HIV-1 in human peripheral blood monocyte cells(PBMC) (EC50 ->32.5 ug/mL); format: functional
MT4 [32] = assay: Cytotoxic effect in cultured MT-4 lymphocytes at a concentration of 100 ug/mL (0.3000 uM/mL).; format: functional, Homo sapiens; procedure, shortened: as §2
MT4 [33] = assay: Cytotoxic effect in cultured MT-4 lymphocytes at a concentration of 2 ug/mL (0.0080 uM/mL).; format: functional, Homo sapiens; procedure, shortened: as §2

## Nc1nc2cc3c(O)c4ccccc4nc3cc2[nH]1
[1]
  Viability: 12.5%
[2]
  Inhibition: 33%
MT4 [3]
  Viability: 81.5%
MT4 [4]
  Viability: 90%
MT4 [5]
  Viability: 88.8%

## O=C([O-])CSc1ccc2c(c1)c(=O)c1ccccc1n2C1CC1.[Na+]
[6]
  Inactivation: 3.9%
MT4 [7]
  Viability: 96%
[8]
  Inhibition: 13.8%
MCF7 [9]
  Viability: 86%
MT4 [10]
  Survival: 89.2%
[11]
  Viability: 44%
[12]
  Viability: 83.7%
[13]
  Inactivation: 23.5%
[14]
  Inactivation: 10%
[15]
  Survival: 83.7%
[16]
  Survival: 86%
[17]
  Inactivation: 11.6%
[18]
  Viability: 104%
MT4 [19]
  Survival: 85.5%
MT4 [20]
  Survival: 77.3%
COLO 320DM [21]
  Viability: 87%
[22]
  Inactivation: 11.3%
[23]
  Viability: 73%
COLO 320DM [24]
  Viability: 108%
MCF7 [25]
  Viability: 44%
MT4 [4]
  Viability: 96.6%
COLO 320DM [26]
  Viability: 107%
MCF7 [27]
  Viability: 91%
[28]
  Bound: 28.7%
[29]
  Inactivation: 23.3%
[30]
  Survival: 81.3%
[31]
  Inhibition: 29%
MT4 [32]
  Viability: 100%

## Cc1nc2cc3nc4ccccc4cc3cc2s1.Cl
MT4 [33]
  Viability: 85%
